Activity calls are given as the source filed them. The rule behind the calls is not given here.
Columns and labels:
HEK-293T [1] = assay: Cellular protein labelling in HEK293T cells transfected with PARK7 siRNA assessed as unspecific 55-75 kDa band formation at 5 uM incubated for 4 hrs by SDS-PAGE based fluorescence scanning immunoblotting analysis; assay type: functional, cell-based; conditions: Homo sapiens
How it was run: (§1)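 HEK293T or A549 cells reverse-transfected with pooled PARK7 siRNA (Dharmafect 1), grown 48 h, then given probe at 5 μM final for 4 h. Lysates analysed by SDS-PAGE fluorescence scan and PARK7 immunoblot against control-transfected cells.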

[2] = target: T1, Parkinson disease protein 7 (Homo sapiens) (UniProt Q99497); assay: Binding affinity to PARK7 in human A549 cells upto 10 uM incubated for 4 hrs by SDS-PAGE based fluorescence scanning immunoblotting analysis; assay type: cell-based
T1 sequence (whole entry): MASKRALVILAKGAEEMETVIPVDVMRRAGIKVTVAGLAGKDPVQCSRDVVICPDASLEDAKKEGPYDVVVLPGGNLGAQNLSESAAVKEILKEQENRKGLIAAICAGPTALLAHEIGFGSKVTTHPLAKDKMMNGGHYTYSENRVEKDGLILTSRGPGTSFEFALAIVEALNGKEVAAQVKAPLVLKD
How it was run: (§2)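 HEK293T or A549 cells given the Bodipy probe at 0–10 μM for 4 h, then lysed. Lysates run on 12% Bis-Tris SDS-PAGE and fluorescence-scanned. Immunoblot for PARK7 with β-actin as loading control.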

[3] = target: T1, Parkinson disease protein 7 (Homo sapiens); assay: Binding affinity to PARK7 in human A549 cells assessed as band shift at 5 uM incubated for 24 hrs by SDS-PAGE based fluorescence scanning immunoblotting analysis; assay type: cell-based
How it was run: (§3)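 Probes applied to intact HEK293T or A549 cells at 5 μM final for 24 h, then lysed. Read-out by SDS-PAGE fluorescence scan and immunoblot against PARK7, looking at the ~25 kDa labelled band, PARK7 band shift and extra bands.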

A549 [4] = assay: Cellular protein labelling in human A549 cells transfected with PARK7 siRNA assessed as unspecific 55-75 kDa band formation at 5 uM incubated for 4 hrs by SDS-PAGE based fluorescence scanning immunoblotting analysis; assay type: functional, cell-based; how it was run: as §1
[5] = target: T1, Parkinson disease protein 7 (Homo sapiens); assay: Binding affinity to recombinant human PARK7 incubated for 1 hrs by coomassie staining based SDS-PAGE fluorescence scanning analysis; conditions: dose 0.1-10 µM
[6] = target: T1, Parkinson disease protein 7 (Homo sapiens); assay: Binding affinity to PARK7 in HEK293T cells upto 10 uM incubated for 4 hrs by SDS-PAGE based fluorescence scanning immunoblotting analysis; assay type: cell-based; how it was run: as §2
HEK-293T [7] = assay: Cellular protein labelling in HEK293T cells transfected with PARK7 siRNA assessed as PARK7 specific band formation at 5 uM incubated for 4 hrs by SDS-PAGE based fluorescence scanning immunoblotting analysis; assay type: functional, cell-based; conditions: Homo sapiens; how it was run: as §1
A549 [8] = assay: Cellular protein labelling in human A549 cells transfected with PARK7 siRNA assessed as PARK7 specific band formation at 5 uM incubated for 4 hrs by SDS-PAGE based fluorescence scanning immunoblotting analysis; assay type: functional, cell-based; how it was run: as §1
[9] = target: T1, Parkinson disease protein 7 (Homo sapiens); assay: Binding affinity to PARK7 in A549 cells assessed as band shift at 5 uM incubated for 24 hrs by SDS-PAGE based fluorescence scanning immunoblotting analysis
A549 (Homo sapiens) = assay: Cellular protein labelling in A549 cells assessed as unspecific 55-75 kDa band formation at 5 uM by SDS-PAGE based fluorescence scanning immunoblotting analysis
[10] = Drug penetration in human A549 cells at 5 uM incubated for 1 hrs by DAPI staining based confocal microscopic analysis; assay type: ADME, cell-based; conditions: a549, 1 h
How it was run: (§4)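 A549 cells incubated with probes at 5 μM final over a time course (1–24 h). For microscopy, cells on coverslips were fixed in 3.7% formaldehyde/PBS for 20 min, mounted with DAPI and imaged by confocal (63× oil). In parallel, cells were lysed for SDS-PAGE fluorescence scan and PARK7 immunoblot.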

[11] = target: T1, Parkinson disease protein 7 (Homo sapiens); assay: Binding affinity to recombinant human PARK7 at 2 uM incubated for 1 hrs by coomassie staining based SDS-PAGE fluorescence scanning analysis relative to control
A549 [12] = assay: Cellular protein labelling in human A549 cells assessed as unspecific 55-75 kDa band formation at 5 uM by SDS-PAGE based fluorescence scanning immunoblotting analysis; assay type: functional, cell-based; how it was run: as §3
[13] = target: T1, Parkinson disease protein 7 (Homo sapiens); assay: Binding affinity to PARK7 in human A549 cells assessed as band shift at 5 uM incubated for 4 hrs by SDS-PAGE based fluorescence scanning immunoblotting analysis relative to control; assay type: cell-based; how it was run: as §4

Activity [2]: Active | Activity [3]: Active | Activity [5]: Dose-Dependent Effect | Activity [6]: Active | Activity [9]: Active | Drug uptake [10]: Active | Activity [11]: 100% | Activity [13]: 100%
Compound: CC1=CC(C)=[N+]2C1=C(CCCCc1cn(-c3ccc(F)c(C(=O)N4CCc5nc(NC(=O)[C@@H]6CCN(C#N)C6)sc5C4)c3)nn1)c1c(C)cc(C)n1[B-]2(F)F
Activity (HEK-293T [1]): Active | Activity (A549 [4]): Active | Activity (HEK-293T [7]): inactive | Activity (A549 [8]): inactive | Activity (A549 (Homo sapiens)): Active | Activity (A549 [12]): Active

Reference: ChEMBL document CHEMBL5506034, “Development of Inhibitors, Probes, and PROTAC Provides a Complete Toolbox to Study PARK7 in the Living Cell” (J Med Chem, 2024)
